Experimental data taken from ChEMBL document CHEMBL1124476, “1-(2-aminoethyl)-6-aryl-4H- [1,2,4]triazolo[4,3-a][1,4]benzodiazepines with diuretic and natriuretic activity” (J Med Chem, 1989).

Columns and labels:
[1] = Diuretic activity at 40 mg/kg (screening dose-94.6 umol/kg) in […] in a one stage experiment; T/C = urine vol of treated rats / urine vol of control rats; type: functional
Outline: (§1)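 40 mg/kg given by gavage in 25 mL/kg 0.9% saline with 0.5% (carboxymethyl)cellulose. Four rats per agent, two per metabolism cage; 20 controls; 5 h urine. T/C = treated/control urine volume. Stage-1 T/C of 1.66 or more leads to stage 2; product T/C1·T/C2 of 3.34 or more counts as active.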

[2] = Diuretic activity at 40 mg/kg (screening dose 84 umol/kg) in […] in a one stage experiment; T/C = urine vol of treated rats / urine vol of control rats; type: functional; outline: as §1
Rattus norvegicus [3] = assay: Mean excretion of Cl- in conscious rats at a dose of 0.3 mg/kg given orally; type: ADME, organism-based, Urine; design: dose 0.3 mg/kg, route oral; settings: in vivo, po
Outline: (§2)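 Dose-response test in male Sprague-Dawley rats of about 160 g, fasted 24 h, with water withheld 1½ h before and during the test. Each rat got a single gavage of 25 mL/kg 0.9% saline with 0.5% carboxymethylcellulose carrying the agent (0.3–100 mg/kg range). Rats were housed two per metabolism cage, and urine was collected for 5 h. Mean urine volume (mL) was compared with controls (P < 0.05).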

Rattus norvegicus [4] = species: Rattus norvegicus; assay: […]; type: ADME, organism-based, Urine; design: dose 30 mg/kg, route oral; settings: in vivo, po, 30 mg/kg
Outline: (§3)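 Male Sprague-Dawley rats, about 160 g, fasted 24 h and water withheld 1 1/2 h beforehand; food and water withheld during the test. Dosing by gavage with 25 mL/kg 0.9% saline containing 0.5% (carboxymethyl)cellulose, agent dissolved or suspended. Three cages of two rats each per dose, held in metabolism cages. Urine collected over 5 h. Volume given in mL, Na+ in mequiv. Significance versus control at P < 0.05.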

Rattus norvegicus [5] = assay: Mean excretion of potassium in conscious rats at a dose of 30 mg/kg given orally; type: ADME, organism-based; design: dose 30 mg/kg, route oral; settings: in vivo, po
Outline: (§4)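 Secondary dose-response in male Sprague-Dawley rats (~160 g), fasted and hydrated as in the primary screen. Oral gavage at 0.3-100 mg/kg in 25 mL/kg saline/0.5% CMC, three cages of two rats per dose. Urine collected 5 h; Na, K, Cl, HCO3 measured. Values are mean excretion (mequiv), compared with controls at P < 0.05.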

Rattus norvegicus [6] = assay: Mean excretion of sodium in conscious rats at a dose of 3.0 mg/kg given orally; type: ADME, organism-based; design: dose 3 mg/kg, route oral; settings: in vivo, po; outline: as §3
Rattus norvegicus [7] = assay: Mean excretion of sodium in conscious rats at a dose of 100 mg/kg given orally; type: ADME, organism-based; design: dose 100 mg/kg, route oral; settings: in vivo, po; outline: as §3
Rattus norvegicus [8] = species: Rattus norvegicus; assay: […]; type: ADME, organism-based, Urine; design: dose 100 mg/kg, route oral; settings: in vivo, po, 100 mg/kg; outline: as §3
Rattus norvegicus [9] = assay: Mean excretion of […] in conscious rats at a dose of 1.0 mg/kg given orally; type: ADME, organism-based; design: dose 1 mg/kg, route oral; settings: in vivo, po; outline: as §3
Rattus norvegicus [10] = assay: Mean excretion of chloride in conscious rats at a dose of 1.0 mg/kg given orally; type: ADME, organism-based; design: dose 1 mg/kg, route oral; settings: in vivo, po; outline: as §4
Rattus norvegicus [11] = assay: Mean excretion of potassium in conscious rats at a dose of 10 mg/kg given orally; type: ADME, organism-based; design: dose 10 mg/kg, route oral; settings: in vivo, po; outline: as §4
Rattus norvegicus [12] = assay: Mean excretion of potassium in conscious rats at a dose of 1.0 mg/kg given orally; type: ADME, organism-based; design: dose 1 mg/kg, route oral; settings: in vivo, po; outline: as §4
[13] = Diuretic activity at 40 mg/kg (screening dose-75 umol/kg) in […] in a two stage experiment; T/C1.2 = urine vol of treated rats / urine vol of control rats; type: functional; outline: as §1
Rattus norvegicus [14] = assay: Mean excretion of sodium in conscious rats at a dose of 10 mg/kg given orally; type: ADME, organism-based; design: dose 10 mg/kg, route oral; settings: in vivo, po; outline: as §3
[15] = Diuretic activity at 40 mg/kg (screening dose-75 umol/kg) in […] in a one stage experiment; T/C = urine vol of treated rats / urine vol of control rats; type: functional; outline: as §1
Rattus norvegicus [16] = species: Rattus norvegicus; assay: […]; type: ADME, organism-based, Urine; design: dose 10 mg/kg, route oral; settings: in vivo, po, 10 mg/kg; outline: as §3
Rattus norvegicus [17] = assay: Mean excretion of potassium in conscious rats at a dose of 3.0 mg/kg given orally; type: ADME, organism-based; design: dose 3 mg/kg, route oral; settings: in vivo, po; outline: as §4
Rattus norvegicus [18] = assay: Mean excretion of potassium in conscious rats at a dose of 100 mg/kg given orally; type: ADME, organism-based; design: dose 100 mg/kg, route oral; settings: in vivo, po; outline: as §4
Rattus norvegicus [19] = assay: Mean excretion of potassium in conscious rats at a dose of 0.3 mg/kg given orally; type: ADME, organism-based; design: dose 0.3 mg/kg, route oral; settings: in vivo, po; outline: as §4
Rattus norvegicus [20] = assay: Mean excretion of chloride in conscious rats at a dose of 30 mg/kg given orally; type: ADME, organism-based; design: dose 30 mg/kg, route oral; settings: in vivo, po; outline: as §4
Rattus norvegicus [21] = assay: Mean excretion of chloride in conscious rats at a dose of 100 mg/kg given orally; type: ADME, organism-based; design: dose 100 mg/kg, route oral; settings: in vivo, po; outline: as §4
Rattus norvegicus [22] = assay: Mean excretion of sodium in conscious rats at a dose of 0.3 mg/kg given orally; type: ADME, organism-based; design: dose 0.3 mg/kg, route oral; settings: in vivo, po; outline: as §3
Rattus norvegicus [23] = species: Rattus norvegicus; assay: […]; type: ADME, organism-based, Urine; design: dose 1 mg/kg, route oral; settings: in vivo, po, 1 mg/kg; outline: as §2
Rattus norvegicus [24] = assay: Mean excretion of chloride in conscious rats at a dose of 10 mg/kg given orally; type: ADME, organism-based; design: dose 10 mg/kg, route oral; settings: in vivo, po; outline: as §4
Rattus norvegicus [25] = assay: Mean excretion of chloride in conscious rats at a dose of 3.0 mg/kg given orally; type: ADME, organism-based; design: dose 3 mg/kg, route oral; settings: in vivo, po; outline: as §4
Rattus norvegicus [26] = assay: Mean excretion of sodium in conscious rats at a dose of 30 mg/kg given orally; type: ADME, organism-based; design: dose 30 mg/kg, route oral; settings: in vivo, po; outline: as §3
Rattus norvegicus [27] = species: Rattus norvegicus; assay: […]; type: ADME, organism-based, Urine; design: dose 0.3 mg/kg, route oral; settings: in vivo, po, 0.3 mg/kg; outline: as §2
Rattus norvegicus [28] = species: Rattus norvegicus; assay: […]; type: ADME, organism-based, Urine; design: dose 3 mg/kg, route oral; settings: in vivo, po, 3 mg/kg; outline: as §3
[29] = Diuretic activity at 40 mg/kg (screening dose-82.4 umol/kg) in […] in a one stage experiment; T/C = urine vol of treated rats / urine vol of control rats; type: functional; outline: as §1
[30] = Diuretic activity at 40 mg/kg (screening dose-103.9 umol/kg) in […] in a one stage experiment; T/C = urine vol of treated rats / urine vol of control rats; type: functional; outline: as §1
[31] = Diuretic activity at 40 mg/kg (screening dose-82.5 umol/kg) in […] in a one stage experiment; T/C = urine vol of treated rats / urine vol of control rats; type: functional; outline: as §1
[32] = Diuretic activity at 40 mg/kg (screening dose 87.7 umol/kg) in […] in a two stage experiment; T/C1.2 = urine vol of treated rats / urine vol of control rats; type: functional; outline: as §1
[33] = Diuretic activity at 40 mg/kg (screening dose-87.7 umol/kg) in […] in a one stage experiment; T/C = urine vol of treated rats / urine vol of control rats; type: functional; outline: as §1

CN(C)CC(CN(C)C)c1nnc2n1-c1ccc(Cl)cc1C(c1ccccc1)=NC2
T/C 1 [1]: 1.22

CN(C)CC(c1ccc(Cl)cc1)c1nnc2n1-c1ccc(Cl)cc1C(c1ccccc1)=NC2 (configuration not stated)
T/C 1 [2]: 0.9

CN(C)CC(c1ccccc1)c1nnc2n1-c1ccc(I)cc1C(c1ccccc1)=NC2 (configuration not stated)
Mean excretion of Cl- (Rattus norvegicus [3]): 0.8 m equiv
Mean urine volume (Rattus norvegicus [4]): 12.9 mL
Mean excretion of K+ (Rattus norvegicus [5]): 0.24 m equiv
Mean excretion of Na+ (Rattus norvegicus [6]): 0.66 m equiv
Mean excretion of Na+ (Rattus norvegicus [7]): 2.09 m equiv
Mean urine volume (Rattus norvegicus [8]): 14.57 mL
Mean excretion of Na+ (Rattus norvegicus [9]): 0.65 m equiv
Mean excretion of Cl- (Rattus norvegicus [10]): 0.7 m equiv
Mean excretion of K+ (Rattus norvegicus [11]): 0.19 m equiv
Mean excretion of K+ (Rattus norvegicus [12]): 0.25 m equiv
T/C 1.2 [13]: 9.39
Mean excretion of Na+ (Rattus norvegicus [14]): 1.64 m equiv
T/C 1 [15]: 3.26
Mean urine volume (Rattus norvegicus [16]): 10.8 mL
Mean excretion of K+ (Rattus norvegicus [17]): 0.23 m equiv
Mean excretion of K+ (Rattus norvegicus [18]): 0.24 m equiv
Mean excretion of K+ (Rattus norvegicus [19]): 0.18 m equiv
Mean excretion of Cl- (Rattus norvegicus [20]): 1.73 m equiv
Mean excretion of Cl- (Rattus norvegicus [21]): 1.82 m equiv
Mean excretion of Na+ (Rattus norvegicus [22]): 0.75 m equiv
Mean urine volume (Rattus norvegicus [23]): 4.8 mL
Mean excretion of Cl- (Rattus norvegicus [24]): 1.5 m equiv
Mean excretion of Cl- (Rattus norvegicus [25]): 0.76 m equiv
Mean excretion of Na+ (Rattus norvegicus [26]): 1.98 m equiv
Mean urine volume (Rattus norvegicus [27]): 5.09 mL
Mean urine volume (Rattus norvegicus [28]): 4.86 mL

CN(C)CC(c1ccccc1)c1nnc2n1-c1ccc(S(C)(=O)=O)cc1C(c1ccccc1)=NC2 (configuration not stated)
T/C 1 [29]: 0.7

Clc1ccc2c(c1)C(c1ccccc1)=NCc1nnc(Cc3ccccc3)n1-2
T/C 1 [30]: 0.96

COC(CN(C)C)c1nnc2n1-c1ccc(Cl)cc1C(c1ccccc1)=NC2 (configuration not stated)
T/C 1 [31]: 1.32

CC1N=C(c2ccccc2)c2cc(Cl)ccc2-n2c1nnc2C(CN(C)C)c1ccccc1 (configuration not stated)
Mean excretion of Cl- (Rattus norvegicus [3]): 0.82 m equiv
Mean urine volume (Rattus norvegicus [4]): 9.56 mL
Mean excretion of K+ (Rattus norvegicus [5]): 0.24 m equiv
Mean excretion of Na+ (Rattus norvegicus [6]): 0.86 m equiv
Mean excretion of Na+ (Rattus norvegicus [7]): 2.04 m equiv
Mean urine volume (Rattus norvegicus [8]): 10.66 mL
Mean excretion of Na+ (Rattus norvegicus [9]): 0.82 m equiv
Mean excretion of Cl- (Rattus norvegicus [10]): 0.86 m equiv
Mean excretion of K+ (Rattus norvegicus [11]): 0.22 m equiv
T/C 1.2 [32]: 7.05
Mean excretion of K+ (Rattus norvegicus [12]): 0.19 m equiv
Mean excretion of Na+ (Rattus norvegicus [14]): 1.33 m equiv
Mean urine volume (Rattus norvegicus [16]): 7.53 mL
Mean excretion of K+ (Rattus norvegicus [17]): 0.24 m equiv
Mean excretion of K+ (Rattus norvegicus [18]): 0.21 m equiv
Mean excretion of K+ (Rattus norvegicus [19]): 0.24 m equiv
T/C 1 [33]: 3.05
Mean excretion of Cl- (Rattus norvegicus [20]): 1.64 m equiv
Mean excretion of Cl- (Rattus norvegicus [21]): 1.9 m equiv
Mean excretion of Na+ (Rattus norvegicus [22]): 0.74 m equiv
Mean urine volume (Rattus norvegicus [23]): 4.39 mL
Mean excretion of Cl- (Rattus norvegicus [24]): 1.33 m equiv
Mean excretion of Cl- (Rattus norvegicus [25]): 0.91 m equiv
Mean excretion of Na+ (Rattus norvegicus [26]): 1.65 m equiv
Mean urine volume (Rattus norvegicus [27]): 3.97 mL
Mean urine volume (Rattus norvegicus [28]): 4.96 mL
